Published values from different studies.
Compare with care: the assays were run in different laboratories.
Matrix: plasma

Structure (SMILES) | system | setting | AUC(0-t) [ng·h/mL]
CC(C)n1cc(C#N)c2cc(-n3cc(C(=O)O)cn3)ccc21 | human | oral, 50 mg, single dose, fasted, healthy volunteers | 6980
CO[C@H]1CC[C@H](N2C(=O)CNc3ncc(-c4ccc(C(C)(C)O)nc4)nc32)CC1 | human | oral, 45 mg, multiple doses, patients | 2080
COCCOc1cnc2ccn([C@H](C)c3nnc4c(F)cc(-c5cnn(C)c5)cn34)c(=O)c2c1 | human | oral, 50 mg, multiple doses, once daily, patients | 6940
CCNCCCNC/C=C\CNCCCNCC | human | intravenous, 200 mg, patients, infusion | 1330
COc1cc(N2CCC(N3CCN(C)CC3)CC2)ccc1Nc1ncnc(Nc2ccccc2S(=O)(=O)C(C)C)n1 | human | oral, 125 mg, multiple doses, patients | 8320
FC(F)(F)c1ccc(CNc2ccc(Cc3c[nH]c4ncc(Cl)cc34)cn2)cn1 | human | oral, 1000 mg, multiple doses, patients | 14000
CC(C)(O)c1ccccc1-c1ccc2[nH]c(/C=C/c3ccc(C(F)(F)F)cc3)nc2c1 | male human | oral, 120 mg, single dose, fasted | 2820
Cc1nc(NC(=O)N2CCC[C@H]2C(N)=O)sc1-c1ccnc(C(C)(C)C(F)(F)F)c1 | human | oral, 400 mg, patients | 40700
CO[C@@H]1[C@H](OC(=O)N2CC(CCN3CCOCC3)C2)CC[C@]2(CO2)[C@H]1[C@@]1(C)O[C@@H]1CC=C(C)C | human | subcutaneous, 0.2 mg, single dose, healthy volunteers | 0.24
C[C@@]1(c2cc(NC(=O)c3ccc(C#N)cn3)ccc2F)C=CSC(N)=N1 | human | oral, 3 mg, single dose | 231
CCCCC1=NC2(CCCC2)C(=O)N1Cc1ccc(-c2ccccc2S(=O)(=O)Nc2noc(C)c2C)c(COCC)c1 | human | oral, 800 mg, single dose, fasted, healthy volunteers | 138000
COc1ccc([C@@H]2CN(C(=O)[C@@H](O)CO)C[C@@]2(C)[C@@H](C)O)cc1OC1CN(c2ccc(C)cn2)C1 | human | oral, 1.5 mg, single dose, healthy volunteers | 467
